# LANA-H2A inh: blockers of LANA interaction with H2A/H2B – biochemical, FP readout, HTS, primary screen; Protein LANA1 (Human herpesvirus 8 type P (isolate GK18)), Q9QR71; cell-free LANA-H2A/H2B peptide, fluorescence polarization; hit rate 0.6% among 320,000; inhibition, % (no concentration beside the values); AID 2629, 2010; in the data active = inhibition mostly above about 10%, no sharp cut-off; inactive = mostly below about 6.7%
# GPR7 antag: GPR7 receptor antagonists, primary screen, cell-based, fluorescence, single concentration. GPR7-expressing cells, fluorescence antagonist assay. inhibition, % at 4.4 µM. hit rate 1.1% among 290,000. AID 1861, 2009; in the data active = inhibition above about 16%, passing the limit was not always enough;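 note: cells stimulated with the agonist NPW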
# Target sequence (P48145 whole entry, looked up): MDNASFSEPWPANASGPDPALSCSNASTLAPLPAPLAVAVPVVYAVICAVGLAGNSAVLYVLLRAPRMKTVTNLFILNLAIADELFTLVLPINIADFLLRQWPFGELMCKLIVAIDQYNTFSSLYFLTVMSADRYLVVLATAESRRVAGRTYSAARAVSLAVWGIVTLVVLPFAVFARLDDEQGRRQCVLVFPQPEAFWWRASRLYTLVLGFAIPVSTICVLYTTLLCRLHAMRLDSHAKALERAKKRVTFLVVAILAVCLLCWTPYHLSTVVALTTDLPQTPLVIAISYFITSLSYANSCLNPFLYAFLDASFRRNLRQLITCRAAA
# TAAR1 agonist: human TAAR1 agonists, primary screen, Fluo-8 calcium fluorescence, CHO RD-HGA16 cells; activation, % at 3 µM; Trace amine-associated receptor 1 (Homo sapiens), Q96RJ0; hit rate 0.99% among 360,000; vehicle wells 0%, saturating PEA agonist 100%;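 active = activation above the mean activation of all test compounds in the run plus 3 SD, cut at about 38% in these data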
# Target sequence (Q96RJ0 whole entry, looked up): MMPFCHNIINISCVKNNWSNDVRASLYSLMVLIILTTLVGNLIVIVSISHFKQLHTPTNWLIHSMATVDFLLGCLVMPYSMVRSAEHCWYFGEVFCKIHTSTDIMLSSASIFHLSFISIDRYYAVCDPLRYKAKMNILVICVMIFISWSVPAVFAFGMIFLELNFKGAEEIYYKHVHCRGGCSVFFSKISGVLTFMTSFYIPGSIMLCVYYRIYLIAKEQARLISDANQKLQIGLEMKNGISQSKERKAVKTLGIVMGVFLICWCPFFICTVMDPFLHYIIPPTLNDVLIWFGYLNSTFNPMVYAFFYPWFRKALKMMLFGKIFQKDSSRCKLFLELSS
#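 Assay system – CHO-derived RD-HGA16 cells with stable Gα16 and human TAAR1 · Compound dosing – one-point dosing at 3 µM (nominal) · Incubation – 17-24 h seeding, 75 min 37 °C dye, 30 min RT · Measured by – kinetic Fluo-8 calcium fluorescence · Control set – DMSO vehicle as 0%, PEA at EC100 as 100% · Repeats – single well for each compound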
# TAAR1 antag: human TAAR1 antagonists, primary screen, Fluo-8 calcium fluorescence, CHO RD-HGA16 cells; Trace amine-associated receptor 1 (Homo sapiens), Q96RJ0; antagonist; inhibition, % at 3 µM; hit rate 1.5% among 360,000;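 active = inhibition above a per-plate cutoff, the mean inhibition of test compounds on that plate plus 3 SD, cut at about 49% in these data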
#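 Test system: RD-HGA16 CHO cells with stable hTAAR1 and Gα16 / Probe or stimulus: EC80 β-phenethylamine stimulus / Times: seeding 17-24 h prior, 75-min 37 °C, 30-min RT dye loading / Detection: Fluo-8 calcium-sensitive fluorescence / Read-out basis: % inhibition scaled between DMSO and EC80 PEA controls / Repeats: singlicate, one well per test compound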
# zfTRPN1 agonist: zebrafish TRPN1 channel agonists, primary screen, cell-based, HEK293, calcium fluorescence | HEK293 zebrafish TRPN1-YFP, Fluo-8 calcium fluorescence; 100% = response to 87 µM carbachol | activation, % at 3 µM | hit rate 0.18% among 220,000 | AID 1424, 2008;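 active = activation above its plate's cutoff, the mean activation of test wells on that plate plus 3 SD, cut at about 19% in these data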
#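 Material: zebrafish TRPN1-YFP in HEK293 cells; Doses: single test compound dose, 3 µM nominal, 0.3% DMSO; Timing: dye loading 1 h at 37 °C, then 30 min room temperature; Technique: intracellular calcium fluorescence with Fluo-8; Benchmarks: high carbachol 87 µM, low DMSO alone.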
# TRPML3 ag: human TRPML3 channel agonists, primary screen, cell-based, HEK293 TRPML3-YFP, Fluo-8 calcium fluorescence, 3 µM. 100% = the carbachol control signal. AID 1448, 2008. activation, % at 3 µM. hit rate 0.29% among 220,000. Mucolipin-3 (Homo sapiens), Q8TDD5;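 active = activation above its plate's cutoff, the mean activation of the plate's test wells plus 3 SD, cut at about 12% in these data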
#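 Test system – HEK293 line with stable expression of human TRPML3-YFP channel · Control set – carbachol 87 µM final as high control (100%), DMSO as low control (0%) · Signal – Fluo-8 calcium dye fluorescence, ex 470-495, em 515-575 nm · Incubation – 1-h 37 °C dye load, 5-s basal, 120-s post-compound reads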
# nonsel antag count: nonselective antagonists in TAAR1 counter-screen cells, counter-screen for hTAAR1 antagonist project, cell-based, fluorescence, calcium | shares compounds with TAAR1 antag | counterscreen cell line, antagonist mode | inhibition, % at 3 µM | hit rate 77% among 2,400 | AID 651780, 2012; in the data active = inhibition above about 22%;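 note: CHO-Ga16 host cells stimulated with ATP at an EC80 level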
# TAAR1 antag conf: human TAAR1 antagonists, retest of hits, confirmation, cell-based, fluorescence. hit rate 40% among 2,400. inhibition, % at 3 µM. shares compounds with TAAR1 antag. TAAR1-expressing cells, fluorescence antagonist read-out. AID 651785, 2012; in the data active = inhibition above about 49%;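 note: CHO-Ga16 host cells challenged with agonist PEA near its EC80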
# Ga16 nonsel ag: calcium activation in Ga16-expressing cells, counter-screen for TAAR1 antagonist project, cell-based, fluorescence; shares compounds with TAAR1 antag; agonist counterscreen; activation, % at 3 µM; hit rate 18% among 2,400; AID 651953, 2012; in the data active = activation above about 12%
# TAAR1 ag count: TAAR1 activation by candidate antagonists – cell-based, fluorescence, counter-screen for TAAR1 antagonist project; hTAAR1 cell line, agonist mode; hit rate 2% among 2,400; AID 651955, 2012; shares compounds with TAAR1 antag; activation, % at 3 µM; in the data active = activation above about 37%;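 note: CHO cells stably expressing TAAR1 with calcium dye readout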
# A number is an active result; – = inactive; · = not tested or not shown. Rows were chosen to be rich in hits. Some 3.4% of all compounds tested hit in one or more screens of this group.
SMILES,LANA-H2A inh,GPR7 antag,TAAR1 agonist,TAAR1 antag,zfTRPN1 agonist,TRPML3 ag,nonsel antag count,TAAR1 antag conf,Ga16 nonsel ag,TAAR1 ag count
CC(Sc1nc(N)cc(N)n1)C(=O)Nc1ccc(N2CCOCC2)cc1 (centres undefined),–,·,–,–,·,·,·,·,·,·
Cc1ccccc1N1CCN(C2CCCN(C(=O)c3cn4cccc(C)c4n3)C2)CC1 (centres undefined),·,–,–,57.2,·,·,29.6,–,–,–
COc1cc(OC)cc(C(=O)N[C@H](C(=O)NC2=NCCS2)C(C)C)c1,–,·,–,–,·,·,·,·,·,·
O=C(Nc1ccc(N2CCN(C(=O)c3ccccc3)CC2)c(Cl)c1)c1ccc(Br)o1,–,–,–,69,–,–,35,–,–,–
COc1ccc(-c2nnc3n(CCc4ccccc4)c(=O)c4ccccc4n23)c(OC)c1,–,–,–,–,–,–,·,·,·,·
COc1cc(-c2cc(C(=O)OCC(=O)NC3CC3)c3ccccc3n2)cc(OC)c1OC,–,·,–,68,·,·,27,–,–,–
COc1cccc(-c2cc(C(F)(F)F)nc(-n3ccc([N+](=O)[O-])n3)n2)c1,–,–,–,–,–,–,·,·,·,·
Cc1nc(-c2cccc(NC(=O)c3ccc(Cl)c(S(=O)(=O)N4CCCC4)c3)c2)cs1,·,·,–,62,·,·,26,–,–,–
COc1ccc(CN(Cc2cc3ccc(C)cc3[nH]c2=O)Cc2nnnn2C2CCCC2)cc1,–,·,–,56,·,·,–,–,–,–
O=C(NC1(Cc2ccccc2)CCN(CCCc2ccccc2)C1=O)c1ccccc1 (centres undefined),–,·,–,66.4,·,·,26.4,–,–,–
Cc1ccnc(NC(=O)CCC(=O)N(CC(=O)NC(C)(C)C)c2ccc3c(c2)OCO3)c1,–,–,–,–,·,·,·,·,·,·
O=[N+]([O-])c1ccc(-c2c(-c3ccccc3)ncc3ccc(F)cc23)cc1,–,·,–,73.6,·,·,–,66.2,–,–
O=C(CCN1C(=O)CSc2ccccc21)Nc1ccc(C(F)(F)F)cc1,·,·,–,62,·,·,–,–,–,–
COCCNC(=O)CN(C(=O)c1ccc(N2CCCC2)nc1)c1ccc(F)c(Cl)c1,–,–,–,–,·,·,·,·,·,·
COCCN(Cc1ccccc1)C(=O)c1cc(-c2ccc(OC)c(OC)c2)nc2ccccc12,–,–,–,62,·,·,26,–,–,–
COc1cc(/C=N\NC(=O)c2cccnc2)ccc1OC(=O)c1ccccc1Cl,–,–,–,54,·,·,28,–,16,–
O=c1c2ccccc2sn1-c1cc(S(=O)(=O)N2CCOCC2)ccc1N1CCCC1,–,–,–,–,–,–,·,·,·,·
O=C(CSc1nc(-c2ccccc2)nc2ccc(F)cc12)Nc1cccc(C(=O)O)c1,–,–,–,62.7,–,–,31.1,48.8,–,–
O=C(NCc1ccccc1)C(C1CC1)n1c(CSCCOc2ccccc2)nc2ccccc21 (centres undefined),·,·,–,–,·,·,·,·,·,·
CCC1(CC)NC(=O)N(CC(=O)OCC(=O)Nc2ccccc2[N+](=O)[O-])C1=O,–,–,–,68,–,–,23,52,12,–
O=C(Nc1ccc(N2CCN(C(=O)c3ccc(Cl)cc3)CC2)cc1)c1ccc2c(c1)OCCO2,–,–,–,58,–,–,44,49,–,–
CCCCCc1c(O)nc(SCC(=O)O)[nH]c1=O,·,–,·,·,–,–,·,·,·,·
CCN(Cc1ccccc1)c1cc2c(c3c1ccn3C)C1CCC2O1 (centres undefined),·,·,–,–,·,·,·,·,·,·
Brc1ccc(N2O[C@H]3C=C[C@@H]2C3)nc1,·,·,–,–,·,·,·,·,·,·
COc1ccc(Cl)c2sc(N(CCN(C)C)C(=O)C3=COCCO3)nc12,·,·,–,–,·,·,·,·,·,·
SMILES,LANA-H2A inh,GPR7 antag,TAAR1 agonist,TAAR1 antag,zfTRPN1 agonist,TRPML3 ag,nonsel antag count,TAAR1 antag conf,Ga16 nonsel ag,TAAR1 ag count
OCCC(N1CCOCC1)C(O)(c1ccccc1)c1ccccc1 (centres undefined),·,·,–,–,·,·,·,·,·,·
CCc1nnc(N/N=C/c2ccccc2F)n1N,–,–,–,–,–,–,·,·,·,·
COc1cc(OC)c(-c2nnc3n(CCc4ccccc4)c(=O)c4ccccc4n23)cc1OC,–,–,–,68,–,–,26,–,–,–
COCCNC(=O)c1cc(-c2ccc(-c3ccccc3)cc2)nc2ccccc12,–,–,–,55,·,·,25,–,–,–
COc1ccc(-c2csc(N3CCN(c4cc5c(cc4Cl)nc(-c4ccncc4)n5CCOCCO)CC3)n2)cc1,–,–,–,50,·,·,34,–,–,–
COc1cccc(CN(C)C(=O)c2cc(-c3cccs3)nc3ccccc23)c1,–,–,–,76,·,·,35,58,–,–
Cc1cc2c(c(=O)n1Cc1ccccn1)C(c1ccc3c(c1)OCO3)C(C#N)=C(N)O2 (centres undefined),–,–,–,106.0,–,–,–,–,–,–
COC(=O)[C@]12CCCCC=C1N(Cc1ccc(Cl)cc1Cl)C(=O)[C@H](CC(=O)NCCc1ccccc1OC)C2,·,·,–,–,·,·,·,·,·,·
CCN(CC)c1c([N+](=O)[O-])c(=O)n(C)c2ccccc12,–,–,–,–,–,–,·,·,·,·
CCSc1nnc(-c2cccc(S(=O)(=O)N(CC)CC)c2)n1Cc1ccccc1,–,–,–,60,–,–,31,52,–,–
COc1cccc(N(C(=O)CCl)C(C(=O)NCCc2ccccc2)c2cccs2)c1 (centres undefined),–,–,–,–,–,–,·,·,·,·
COc1cccc(NC(=O)c2cc(-c3ccc(C)o3)nc3ccccc23)c1,–,–,–,55,·,·,25,–,–,–
CC1Nc2ncnc(N3CCN(c4ccccc4)CC3)c2N(Cc2ccc(Cl)cc2)C1=O (centres undefined),–,·,–,53,·,·,22,–,–,–

# From PubChem BioAssay
